As a reminder, the pIC50 is −log10 of the IC50, conventionally taken in molar units. Low values mean a high IC50, high ones a low IC50.

pIC50: −log10 of the molar value.

The test system of the first assay is HeLa. Briefly: Cytotoxicity against human HeLa cells after 48 hrs by MTT assay.
Conditions: not given
The class given is functional, cell-based. In short, it runs like this: (§1)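 Run in triplicate; 10^4 cells per well, attached overnight. Cells exposed 4 h at 37 °C, 5% CO2, to compounds serially diluted from 10 mg/mL DMSO stocks (vehicle wells 0.2% DMSO in medium), then medium changed to fresh DMEM and grown a further 48 h. MTT at 0.5 mg/mL added for 3 h at 37 °C in the dark; formazan dissolved in DMSO, absorbance read at 540 nm.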
On the technique in general: Tetrazolium dyes change colour on reduction, which living cells bring about.
On to `C#C[C@H](O)COc1ccc(COC(C)=O)cc1`, for which the pIC50 is < 3.77.

The compound `O=c1[nH]cc(F)c(=O)[nH]1` [FLUOROURACIL] had a pIC50 of 5.00.

The compound `C#C[C@H](O)COc1ccc(COC)cc1` showed a pIC50 of 4.03.

As to `C=C=CCOc1ccc(CO)cc1` [TERRICOLLENE C], the pIC50 is 4.07.

As to `C#C[C@H](O)COc1ccc(CO)cc1` [TERRICOLYNE], the pIC50 is < 3.70.

As for `C=C=CCOc1ccc(CO[C@@H]2O[C@H](CO)[C@@H](O)[C@H](O)[C@H]2O)cc1` [TERRICOLLENE A], the pIC50 was 4.27.

Consider `C=C=CCOc1ccc(CO[C@@H]2O[C@H](CO)[C@@H](O)[C@H](O)[C@@H]2O)cc1` [TERRICOLLENE B], for which the negative-log IC50 (pIC50) is < 3.93.

For the next assay, the system named is MCF7. The assay is described as follows: Cytotoxicity against human MCF7 cells after 48 hrs by MTT assay. The conditions noted are these: MCF7, 48 h. The assay is classed as functional, cell-based. In short, it runs like this: as §1
Regarding `C#C[C@H](O)COc1ccc(COC(C)=O)cc1`, the negative logarithm of the IC50 (pIC50) is < 3.77.

With `C#C[C@H](O)COc1ccc(COC)cc1`, the pIC50 is 3.94.

Compound `C=C=CCOc1ccc(CO)cc1` [TERRICOLLENE C] showed a pIC50 of 3.94.

In the case of `C#C[C@H](O)COc1ccc(CO)cc1` [TERRICOLYNE], the pIC50 is < 3.70.

For the compound `C=C=CCOc1ccc(CO[C@@H]2O[C@H](CO)[C@@H](O)[C@H](O)[C@H]2O)cc1` [TERRICOLLENE A], the pIC50 was 4.23.

Turning to `C=C=CCOc1ccc(CO[C@@H]2O[C@H](CO)[C@@H](O)[C@H](O)[C@@H]2O)cc1` [TERRICOLLENE B], the pIC50 was < 3.93.

For the origin of these results see ChEMBL document CHEMBL1154331, “Allenyl and alkynyl phenyl ethers from the endolichenic fungus Neurospora terricola” (J Nat Prod, 2009).
